Source: ChEMBL document CHEMBL4033790, “Design and Synthesis of Novel Deuterated Ligands Functionally Selective for the γ-Aminobutyric Acid Type A Receptor (GABAAR) α6 Subtype with Improved Metabolic Stability and Enhanced Bioavailability” (J Med Chem, 2018)

Tests used:
Brain [1] = experiment: Oral bioavailability in Wistar rat brain at 2 mg/kg administered as single dose via gavage by HPLC-MS/MS analysis; format: ADME, organism-based; details: in vivo
In short: (§1)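 Male Wistar rats (250-350 g) received a single 2 mg/kg dose, nanoemulsion formulation, by oral gavage or IV. Three rats per time point (5, 30, 120, 480, 1440 min); plasma and brain collected. Compound extracted by solid-phase extraction and quantified by HPLC-MS/MS. Absolute oral bioavailability was calculated from plasma AUC after the two routes.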

Brain [2] = experiment: AUC (0 to 24 hrs) in Wistar rat brain at 2 mg/kg administered as single dose via oral gavage by HPLC-MS/MS analysis; format: ADME, organism-based; set-up: time < 24 hr, dose 2 mg/kg, route oral; details: in vivo
[3] = Cmax in Wistar rat plasma at 2 mg/kg, iv administered as single dose measured at 5 to 1440 mins post dose by HPLC-MS/MS analysis; format: ADME, organism-based; set-up: dose 2 mg/kg, route intravenous
In short: (§2)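 Absolute oral bioavailability study in Wistar rats: single 2 mg/kg dose by oral gavage or IV, using nanoemulsion formulations. Three rats per time point (5, 30, 120, 480, 1440 min). Plasma and brain were extracted by solid phase extraction and levels measured by HPLC-MS/MS. Bioavailability was calculated from plasma AUC for the two routes.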

[4] = Tmax in Wistar rat plasma at 10 mg/kg, ip administered as single dose by HPLC-MS/MS analysis; format: ADME, organism-based
In short: (§3)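 Male Wistar rats (250–350 g) received a single i.p. dose of 10 mg/kg as a 5 mg/ml suspension in 85% water, 14% propylene glycol and 1% Tween 80. Three rats per time point were sacrificed at 5, 20, 60, 180 and 720 min for plasma and brain. Samples were cleaned up by solid-phase extraction and quantified by HPLC-MS/MS.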

[5] = molecular target: Voltage-gated inwardly rectifying potassium channel KCNH2 (Homo sapiens, UniProt Q12809); experiment: Displacement of [3H]-dofetilide from human ERG expressed in HEK cell membranes at >10 uM after 60 to 90 mins by scintillation counting
Brain [6] = experiment: AUC (0 to 12 hrs) in Wistar rat brain at 10 mg/kg, ip administered as single dose by HPLC-MS/MS analysis; format: ADME, organism-based; set-up: dose 10 mg/kg, time < 12 hr, route intraperitoneal; details: in vivo
[7] = Terminal elimination half-life in Wistar rat brain at 2 mg/kg, iv administered as single dose by HPLC-MS/MS analysis; format: ADME, organism-based; details: read-out: beta t1/2 (converted); in short: as §1
[8] = Cmax in Wistar rat brain at 10 mg/kg, ip administered as single dose measured at 5 to 720 mins post dose by HPLC-MS/MS analysis; format: ADME, organism-based; set-up: dose 10 mg/kg, route intraperitoneal
In short: (§4)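 Male Wistar rats (250-350 g) given a single 10 mg/kg i.p. dose of a 5 mg/ml suspension in 85% distilled water, 14% propylene glycol, 1% Tween 80. Three rats per time point (5, 20, 60, 180, 720 min). Blood and brain were collected after sacrifice. Drug was recovered by solid phase extraction and quantified by HPLC-MS/MS.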

[9] = Terminal elimination half-life in Wistar rat plasma at 2 mg/kg administered as single dose via oral gavage by HPLC-MS/MS analysis; format: ADME, organism-based; details: read-out: beta t1/2 (converted)
In short: (§5)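 Male Wistar rats (250–350 g) received a single 2 mg/kg dose, by oral gavage or IV, from nanoemulsion formulations. Three rats per time point were sampled for plasma and brain at 5, 30, 120, 480 and 1440 min. Compound levels were measured by HPLC-MS/MS after solid-phase extraction; oral bioavailability was derived from plasma AUCs for the two routes.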

[10] = Terminal elimination half-life in Wistar rat brain at 10 mg/kg, ip administered as single dose by HPLC-MS/MS analysis; format: ADME, organism-based; details: read-out: beta t1/2 (converted); in short: as §3
[11] = Metabolic stability in human liver microsomes assessed as parent compound remaining at 10 uM after 60 mins by LC-MS analysis; format: ADME, microsome; details: read-out: Stability
In short: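 The 60 min samples of the microsomal incubation (10 μM compound, human or mouse liver microsomes at 0.5 mg/mL, NADPH regenerating system, 37 °C) were analysed by LC-MS. Detection used SIM mode with dual ESI/APCI ionization, calibrated to the retention times and masses of the parent and its O-demethylated metabolites. Peak intensities were measured.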

[12] = AUC (0 to 12 hrs) in Wistar rat plasma at 10 mg/kg, ip administered as single dose by HPLC-MS/MS analysis; format: ADME, organism-based; set-up: time < 12 hr, dose 10 mg/kg, route intraperitoneal
[13] = Terminal elimination half-life in Wistar rat brain at 2 mg/kg administered as single dose via oral gavage by HPLC-MS/MS analysis; format: ADME, organism-based; details: read-out: beta t1/2 (converted); in short: as §5
[14] = Tmax in Wistar rat brain at 2 mg/kg administered as single dose via oral gavage by HPLC-MS/MS analysis; format: ADME, organism-based; in short: as §5
[15] = Cmax in Wistar rat brain at 2 mg/kg, iv administered as single dose measured at 5 to 1440 mins post dose by HPLC-MS/MS analysis; format: ADME, organism-based; set-up: dose 2 mg/kg, route intravenous; in short: as §2
[16] = Cmax in Wistar rat plasma at 2 mg/kg administered as single dose via oral gavage measured at 5 to 1440 mins post dose by HPLC-MS/MS analysis; format: ADME, organism-based; set-up: dose 2 mg/kg, route oral; in short: as §2
[17] = Cmax in Wistar rat plasma at 10 mg/kg, ip administered as single dose measured at 5 to 720 mins post dose by HPLC-MS/MS analysis; format: ADME, organism-based; set-up: dose 10 mg/kg, route intraperitoneal; in short: as §4
[18] = Ratio of brain AUC (0 to t) to plasma AUC (0 to t), Kp of the compound in Wistar rat at 10 mg/kg, ip administered as single dose by HPLC-MS/MS analysis; format: ADME, organism-based
[19] = Tmax in Wistar rat plasma at 2 mg/kg, iv administered as single dose by HPLC-MS/MS analysis; format: ADME, organism-based; in short: as §5
[20] = Tmax in Wistar rat brain at 10 mg/kg, ip administered as single dose by HPLC-MS/MS analysis; format: ADME, organism-based; in short: as §3
[21] = Tmax in Wistar rat brain at 2 mg/kg, iv administered as single dose by HPLC-MS/MS analysis; format: ADME, organism-based; in short: as §5
[22] = Oral bioavailability in Wistar rat plasma at 2 mg/kg administered as single dose via gavage by HPLC-MS/MS analysis; format: ADME, organism-based; in short: as §1
Mus musculus [23] = experiment: Hyperlocomotor activity in C57BL/6 mouse assessed as total distance travelled at 3 to 10 mg/kg, ip after 60 mins; format: ADME, organism-based; details: in vivo, 1 h
[24] = Terminal elimination half-life in Wistar rat plasma at 2 mg/kg, iv administered as single dose by HPLC-MS/MS analysis; format: ADME, organism-based; details: read-out: beta t1/2 (converted); in short: as §5
Mus musculus [25] = experiment: Neurotoxicity in Swiss Webster mouse assessed as induction of motor impairment at 40 mg/kg administered via oral gavage measured after 10 to 60 mins by rotarod method; format: toxicity, organism-based; details: in vivo
In short: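 Female mice were given a single oral gavage dose of 40 mg/kg, either in 50% PBS/40% propylene glycol/10% DMSO or, for poorly soluble compounds, in 2% polyethylene glycol plus 2.5% hydroxymethyl cellulose. Rotarod performance was tested 10, 30 and 60 min after dosing, with diazepam 5 mg/kg as positive control.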

[26] = Tmax in Wistar rat plasma at 2 mg/kg administered as single dose via oral gavage by HPLC-MS/MS analysis; format: ADME, organism-based; in short: as §5
Rattus norvegicus = experiment: Hyperlocomotor activity in Wistar rat assessed as total distance travelled at 3 to 10 mg/kg, ip after 60 mins; format: ADME, organism-based; details: in vivo, 1 h
[27] = Terminal elimination half-life in Wistar rat plasma at 10 mg/kg, ip administered as single dose by HPLC-MS/MS analysis; format: ADME, organism-based; details: read-out: beta t1/2 (converted); in short: as §3

Sequence of Voltage-gated inwardly rectifying potassium channel KCNH2 (Q12809 whole entry): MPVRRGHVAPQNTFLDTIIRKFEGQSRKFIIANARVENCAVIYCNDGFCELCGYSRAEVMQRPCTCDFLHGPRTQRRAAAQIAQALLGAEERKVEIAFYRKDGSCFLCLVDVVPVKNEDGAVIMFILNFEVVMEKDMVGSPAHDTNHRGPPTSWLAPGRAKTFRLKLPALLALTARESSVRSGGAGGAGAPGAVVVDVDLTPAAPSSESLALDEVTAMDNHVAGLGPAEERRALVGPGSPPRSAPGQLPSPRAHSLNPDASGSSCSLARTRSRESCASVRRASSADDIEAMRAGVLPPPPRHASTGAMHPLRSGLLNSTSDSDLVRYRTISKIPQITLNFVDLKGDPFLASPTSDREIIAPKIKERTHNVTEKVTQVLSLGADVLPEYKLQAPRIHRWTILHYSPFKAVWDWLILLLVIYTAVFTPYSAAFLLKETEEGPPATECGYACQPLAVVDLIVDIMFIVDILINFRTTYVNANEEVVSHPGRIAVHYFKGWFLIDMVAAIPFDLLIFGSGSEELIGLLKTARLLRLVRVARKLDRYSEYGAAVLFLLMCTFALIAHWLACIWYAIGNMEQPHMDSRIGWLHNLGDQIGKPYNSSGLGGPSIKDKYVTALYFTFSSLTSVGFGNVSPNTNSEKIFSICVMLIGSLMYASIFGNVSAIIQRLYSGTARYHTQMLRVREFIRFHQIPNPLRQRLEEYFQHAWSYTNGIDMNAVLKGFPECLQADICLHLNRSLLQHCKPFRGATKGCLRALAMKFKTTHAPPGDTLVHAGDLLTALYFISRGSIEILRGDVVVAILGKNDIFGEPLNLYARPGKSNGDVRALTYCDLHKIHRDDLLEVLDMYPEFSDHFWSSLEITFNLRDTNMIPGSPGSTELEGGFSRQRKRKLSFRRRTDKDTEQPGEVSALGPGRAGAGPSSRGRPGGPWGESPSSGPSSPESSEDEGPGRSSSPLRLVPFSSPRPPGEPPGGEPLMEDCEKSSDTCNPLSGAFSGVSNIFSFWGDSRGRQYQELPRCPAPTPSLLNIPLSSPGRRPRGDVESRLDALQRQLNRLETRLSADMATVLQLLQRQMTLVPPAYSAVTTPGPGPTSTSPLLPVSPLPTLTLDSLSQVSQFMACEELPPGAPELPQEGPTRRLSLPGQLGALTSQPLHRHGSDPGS

| SMILES | F (Brain [1]) [%] | AUC (Brain [2]) [ng·h/g] | Cmax [3] [µg/mL] | Tmax [4] [h] | inhibition (INH) [5] | AUC (Brain [6]) [ng·h/g] | half-life [7] [h] | Cmax [8] [ng/g] | half-life [9] [h] | half-life [10] [h] | remaining at 1 h, 10 µM [11] [%] | AUC(0-t) at 12 h [12] [µg·h/mL] | half-life [13] [h] | Tmax [14] [h] | Cmax [15] [ng/g] | Cmax [16] [µg/mL] | Cmax [17] [µg/mL] | Kp [18] | Tmax [19] [h] | Tmax [20] [h] | other results |
| --- | --- | --- | --- | --- | --- | --- | --- | --- | --- | --- | --- | --- | --- | --- | --- | --- | --- | --- | --- | --- | --- |
| [2H]C([2H])([2H])Oc1ccc(-n2nc3c4ccc(OC)cc4[nH]cc-3c2=O)cc1 | 89.5 | 513.12 | 0.728 | 1.67 | Not Active | 3350.72 | 4.34 | 587 | 1.4 | 2.28 | 91.7 | 24.2 | 4.2 | 3.5 | 71.9 | 0.222 | 4.43 | 0.13 | 0 | 2.33 | Tmax [21]: 1.36 h; bioavailability [22]: 100%; Activity (Mus musculus [23]): Toxic; half-life [24]: 1.95 h; Activity (Mus musculus [25]): Non-Toxic; Tmax [26]: 5.5 h; Activity (Rattus norvegicus): Toxic; half-life [27]: 3.54 h |
| COc1ccc(-n2nc3c4ccc(OC)cc4[nH]cc-3c2=O)cc1 | 82.6 | 708.21 | 0.597 | 1 | Not Active | 2177.98 | 10.9 | 352 | 9 | 1.96 | 86.1 | 28.8 | 12.7 | 1.5 | 84.5 | 0.173 | 5.05 | 0.08 | 0 | 2.33 | Tmax [21]: 0.86 h; bioavailability [22]: 66.9%; Activity (Mus musculus [23]): Toxic; half-life [24]: 5.29 h; Activity (Mus musculus [25]): Non-Toxic; Tmax [26]: 2 h; Activity (Rattus norvegicus): Toxic; half-life [27]: 1.51 h |
